Consider 18 compounds from PubChem BioAssay.

Experiment [1] in a line: S. cerevisiae growth inhibition in permissive medium (OD615), pilot counter-assay for S. cerevisiae lifespan shortening project, permissive growth control (AID 705;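 active = growth inhibition above 25% in both replicates, a cutoff set 3 SD above the mean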). Conditions: OD615, 24 h, at 10 µM, stronger effect = higher value. A digest of the protocol:
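System – S. cerevisiae with engineered DeaD lifespan system · Buffer or medium – SC raffinose/galactose permissive medium · Schedule – cells pre-grown 4 h, then 24 h compound exposure, 30 °C humidified · Technique – culture turbidity as optical density at 615 nm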

A short description of experiment [2]: S. cerevisiae growth inhibition in restrictive medium, OD615, pilot screen, restrictive growth control, yeast lifespan reduction project (AID 706;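 active = growth inhibition above a set limit, 3 SD over mean compound inhibition, in both replicates, cut at about 43% in these data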;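 note: modified DeaD lifespan yeast strain shifted to restrictive glucose medium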). Conditions: OD615, 48 h, at 10 µM, stronger effect = higher value. The gist of the method: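 Material: engineered S. cerevisiae DeaD strain / Medium: glucose-based CSMM-D restrictive medium / Compound: single dose of 10 µM compound final, 0.25% DMSO / Timing: 4 h pre-incubation, 48 h exposure at 30 °C / Technique: OD615 absorbance reading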

The nature of experiment [3]: doxorubicin toxicity protection in MRP-1 cells – H69AR cells, CellTiter-Glo, duplicate, MRP-1 activator project, pilot screen (AID 807;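 active = viability increase at or above a cutoff of the median across tested compounds plus 3 SD, cut at about 8.5% in these data, passing the limit was not always enough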;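 note: compound pretreatment 18-22 h then 72 h combined with doxorubicin; 0% = doxorubicin alone and 100% = vehicle without doxorubicin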). The following applies: H69AR viability with doxorubicin, CellTiter-Glo luminescence; at 10 µM; stronger effect = higher value.
Experiment [4] in a line: viability of HCT116 without oncogenic beta-catenin – human colon tumor cells, pilot screen (AID 823;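 active = cell viability at or below a set limit in both duplicate runs, the limit being the all-compound median minus 4 SD, cut at about 23% in these data, passing the limit was not always enough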;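 note: 0% = wells killed by 20 µM Hyamine and 100% = untreated DMSO cell wells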). Conditions: HCT116 beta-catenin knockout viability, CellTiter-Glo, 60 h; at 10 µM; stronger effect = lower value.
The nature of experiment [5]: viability of PTEN-null HCT116 cells – cell-based, HCT116 clonal line, CellTiter-Glo, pilot screen (AID 824;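 active = viability at or below 27.92% in each of two runs, the all-compound median minus 4 SD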;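 note: 0% = 20 µM Hyamine control and 100% = vehicle cell control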). Conditions: HCT116 PTEN-deleted viability, 60 h, at 10 µM, stronger effect = lower value.
The nature of experiment [6]: RAM pathway blockade in budding yeast – dse1pr::URA3 reporter, 5-FOA selection, pilot screen (AID 869;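 active = inhibition over a set limit, the all-compound mean plus 3 SD, in both replicate runs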;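 note: 0% = DMSO wells with no growth and 100% = 10 µM 1-NA-PP1 with full growth; RAM network block rescues cells from 5-FOA so hits raise OD615 growth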). The following applies: S. cerevisiae dse1pr::URA3 5-FOA growth, OD615, 2 d; at 10 µM; stronger effect = higher value; strain carries analog-sensitive mutant Cbk1 kinase.
Experiment [7] in a line: RAM signaling pathway blockade in yeast – S. cerevisiae, Pdr1DBD-CYC8 efflux-inhibited sensitized strain, primary screen (AID 1298).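 Note: 0% = DMSO untreated cells without growth and 100% = 10 µM 1-NA-PP1 full growth; higher means more yeast growth rescued from 5-FOA killing.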 The following applies: S. cerevisiae cbk1-as DSE1-URA3 strain, 5-FOA growth OD615, 2 d; at 50 µM; stronger effect = higher value.

Molecules are shown by their SMILES. Values without a mark were called inactive. Results filed as inconclusive are left out. Active and inactive are the calls of the source.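 Rule for the calls, unless noted: active = RAM network inhibition above 8.4% in each of two replicates, 3 SD over the compound average; inconclusive = above 8.4% inhibition in only one replicate; inactive = 8.4% inhibition or less in each replicate.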

Regarding `Cc1ccc(C(c2sc3nc(C)nn3c2O)N2CCN(CCO)CC2)cc1` (stereo unspecified), the figures for the growth inhibition in experiment [1] and in experiment [2] were -1.01% and 7%, respectively. Further, the viability increase in experiment [3] was -0.92%. In addition, the viability in experiment [4] was 97.8%; in experiment [5], 97.5%. The inhibition in experiment [6] was 1.54%. Moreover, the RAM network inhibition in experiment [7] was 4.52%.
Consider `Cc1ccnc(SCCn2c(N(C)Cc3ccccc3)nc3c2c(=O)n(C)c(=O)n3C)n1`, for which the results for the growth inhibition in experiment [1] and in experiment [2] were -15.3% and -13%, respectively. For the same compound, the viability increase in experiment [3] was -0.84%. Further, the results for the viability in experiment [4] and in experiment [5] were 93.3% and 88.7%, respectively. Moreover, in experiment [6], the inhibition is -0.475%. For the same compound, the RAM network inhibition in experiment [7] is 5.55%.
Take `Cc1nc2sc(C(c3ccc(C(C)C)cc3)N3CCN(CCO)CC3)c(O)n2n1` (stereo unspecified): the growth inhibition in experiment [1] is -9.91%; in experiment [2], -9.61%. The viability increase in experiment [3] is -0.75%. Besides, the viability was 97% in experiment [4] and 98.1% in experiment [5]. In addition, in experiment [6], the inhibition was 1.58%. For the same compound, the RAM network inhibition in experiment [7] was 2.77%.
In the case of `CCOc1ccc(N(CC(=O)Nc2ccccc2C)S(=O)(=O)c2c(C)noc2C)cc1`, the growth inhibition was 10.9% in experiment [1] and 4.1% in experiment [2]. Also, in experiment [3], the viability increase is -5.61%. For the same compound, the viability in experiment [4] was 15.9% (active); in experiment [5], 18.1% (active). In addition, the inhibition in experiment [6] is 2.38%. Also, the RAM network inhibition in experiment [7] was -0.84%.
For `CC1(C)CC(=O)C2=C(C1)OC(N)=C(C#N)C21CCN(Cc2ccccc2)CC1`, the growth inhibition was -19.9% in experiment [1] and -21.6% in experiment [2]. Also, the viability increase in experiment [3] is -3.46%. Also, the viability in experiment [4] is 97.7%; in experiment [5] it was 97.6%. Besides, the inhibition in experiment [6] was 2.13%. In addition, the RAM network inhibition in experiment [7] was 5.53%.
Regarding `Cn1nnnc1SCc1nc2ccccc2[nH]1`, the growth inhibition was -7.39% in experiment [1] and -5.67% in experiment [2]. Besides, the viability increase in experiment [3] is 0.69%. Besides, the viability in experiment [4] is 101%; in experiment [5], 102%. Further, in experiment [6], the inhibition was 0.215%. For the same compound, the RAM network inhibition in experiment [7] is 3.43%.
In the case of `O=C1C2CCCN2C(c2ccc(F)c(F)c2)N1c1cccc(Cl)c1` (stereo unspecified), the growth inhibition in experiment [1] was 3.17%; in experiment [2], -1.67%. Moreover, the viability increase in experiment [3] was -0.86%. In addition, the viability in experiment [4] was 101%; in experiment [5], 100%. Further, the inhibition in experiment [6] was 0.745%. In addition, in experiment [7], the RAM network inhibition was 5.42%.
Take `COc1ccccc1C(=O)N(Cc1nc(-c2ccc(Cl)cc2)no1)C(C)C`: the values for the growth inhibition in experiment [1] and in experiment [2] were -17.9% and -20.1%, respectively. Moreover, in experiment [3], the viability increase is 1.78%. For the same compound, the viability in experiment [4] is 69%; in experiment [5], 71.3%. For the same compound, the inhibition in experiment [6] is 0.605%. Also, in experiment [7], the RAM network inhibition is 6.95%.
Regarding `Cc1nc2ccc(S(=O)(=O)NC(C(=O)N3CCCCCC3)C(C)C)cc2s1` (stereo unspecified), the growth inhibition was -11.3% in experiment [1] and -4.58% in experiment [2]. In experiment [3], the viability increase was -1.12%. Further, the viability in experiment [4] was 97.5%; in experiment [5] it was 87.8%. The inhibition in experiment [6] was 2.01%. Besides, the RAM network inhibition in experiment [7] was 2.77%.
`O=C(C1CC1)N1CCCN(C(=O)C2CC2)CC1`: the growth inhibition in experiment [1] is 2.42%; in experiment [2] it was -1.38%. The viability increase in experiment [3] was -1.86%. Further, the viability in experiment [4] was 98.8%; in experiment [5] it was 97.1%. For the same compound, the inhibition in experiment [6] is 2.03%. The RAM network inhibition in experiment [7] was 4.69%.
Consider `COc1ccccc1NC(=O)C1=C(C)NC(=O)NC1c1ccc(C)cc1` (stereo unspecified), for which the growth inhibition was -6.15% in experiment [1] and -13.7% in experiment [2]. Also, the viability increase in experiment [3] was -1.68%. Moreover, the viability in experiment [4] is 105%; in experiment [5] it was 95.6%. The inhibition in experiment [6] is 1.23%. For the same compound, the RAM network inhibition in experiment [7] is -1.08%.
With `CCOCCOCN(C#N)c1nc(OC)nc(N(C)C)n1`, the figures for the growth inhibition in experiment [1] and in experiment [2] were -5.92% and 0.69%, respectively. Moreover, the viability increase in experiment [3] was 1.74%. Further, the values for the viability in experiment [4] and in experiment [5] were 102% and 99.9%, respectively. In experiment [6], the inhibition is 0.555%. The RAM network inhibition in experiment [7] was 2.46%.
As to `COc1ccc(OC)c(CN2C(=O)c3ccccc3C2C(=O)NCc2cccnc2)c1` (stereo unspecified), the growth inhibition is -6.83% in experiment [1] and 2.58% in experiment [2]. Also, the viability increase in experiment [3] was 0.05%. The viability is 106% in experiment [4] and 97.6% in experiment [5]. In experiment [6], the inhibition was 0.155%. Besides, the RAM network inhibition in experiment [7] was 4.09%.
For `Cc1ccc2nc(NC(=O)CCNS(=O)(=O)c3cccs3)sc2c1`, the values for the growth inhibition in experiment [1] and in experiment [2] were -5.57% and -7.59%, respectively. The viability increase in experiment [3] was 3.2%. The viability in experiment [4] is 87%; in experiment [5], 71.7%. In addition, the inhibition in experiment [6] is 0.45%. In addition, the RAM network inhibition in experiment [7] was 3.7%.
In the case of `Cc1cnc(C(=O)OCC(=O)Nc2ccc(Cl)cc2)cn1`, the growth inhibition in experiment [1] was -19%; in experiment [2] it was -21%. For the same compound, in experiment [3], the viability increase is -2.99%. In addition, the viability in experiment [4] was 101%; in experiment [5], 92.8%. Moreover, in experiment [6], the inhibition is 3.85%. Besides, the RAM network inhibition in experiment [7] was 3.15%.
As to `COc1ccc(C(=O)Nc2c(F)c(F)c(F)c(F)c2F)c(OC)c1`, the growth inhibition in experiment [1] was -11%; in experiment [2] it was 3.84%. Also, the viability increase in experiment [3] is -1.15%. Also, the viability in experiment [4] was 100%; in experiment [5], 102%. For the same compound, the inhibition in experiment [6] was 2.96%. The RAM network inhibition in experiment [7] was 2.45%.
`CCOc1ccc(N(CC(=O)N2CC=C(c3ccccc3)CC2)S(=O)(=O)c2c(C)noc2C)cc1`: the results for the growth inhibition in experiment [1] and in experiment [2] were -3.46% and -23.9%, respectively. Also, the viability increase in experiment [3] is -3.95%. For the same compound, the viability in experiment [4] was 71.1%; in experiment [5], 64.9%. Moreover, in experiment [6], the inhibition is 1.11%. Moreover, the RAM network inhibition in experiment [7] was 0.32%.
With `C=CCn1c(CSc2nc3ccccc3s2)nnc1SCC(=O)OCC`, the figures for the growth inhibition in experiment [1] and in experiment [2] were -1.57% and 27.4%, respectively. The viability increase in experiment [3] is -0.04%. Moreover, the viability was 97.6% in experiment [4] and 101% in experiment [5]. For the same compound, in experiment [6], the inhibition is -0.335%. Further, the RAM network inhibition in experiment [7] is 9.66%.
